From the EternaBench riboswitch data

Tested on: MS2 coat protein
Assay: apparent Kd, MS2 coat protein; higher = weaker binding; RNA-MaP array; FMN 200 µM where present
Summary of the method: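 The apparent Kd is reported as the median of filtered per-cluster binding-curve fits. To get these curves, designs transcribed by stalled E. coli RNA polymerase on Illumina sequencing-chip clusters were titrated with SNAP-549-labelled MS2 coat protein from 0.7 or 1.5 nM, doubling to 3 µM. Titrations were run without and then with constant ligand in 100 mM Tris-HCl pH 7.5, 80 mM KCl, 4 mM MgCl2, BSA, DTT, yeast tRNA and Tween-20, and green signal was normalised to red-channel RNA signal and control-cluster median Fmax.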

[1] = designed as: OFF switch for flavin mononucleotide, no ligand
[2] = ligand present: flavin mononucleotide, designed as: OFF switch for flavin mononucleotide
[3] = designed as: ON switch for flavin mononucleotide, no ligand
[4] = ligand present: flavin mononucleotide, designed as: ON switch for flavin mononucleotide

| Sequence | apparent Kd [1] [nM] | apparent Kd [2] [nM] | apparent Kd [3] [nM] | apparent Kd [4] [nM] |
| --- | --- | --- | --- | --- |
| AAAUACCUUGUGAUCAGCGUAACAUGAGGAUCACCCAUGUUGCAGGAUAUCGAACCCAGUCAGUACGAGAAGGGCAAUAGUGUU | 7.16 | 11.6 | – | – |
| CUUCUCAGAGUCAGGAUAUAGUCGAAAGGGCUAGACUAGAAGGGACAUGAGGAUCACCCAUGUAAAAUAUCAAA | 19.2 | 29.8 | – | – |
| AGCUCCGCUCGAGGAUAUAGCUGCAUGUAGUGUCCUGAGGCACAUGAGGAUCACCCAUGUGUAGGCUAGAAGGCGACGGACAUU | 43.3 | 152 | – | – |
| GGACCGCGUAGAAUUAGCGGCCGGCAGGAUAUGACAUGAGGAUCACCCAUGUGAACUCCAUUGGGUCAGAAGGGCCACGACACA | 20.6 | 96.4 | – | – |
| UGGGACUAGGGAGGAUAUGGGAAGAUACAUGAGGAUCACCCAUGUUUAAGAAUGCCGAGAGGCAACUAGAAGGCCCUAGUACCU | – | – | 446 | 20.4 |
| ACAACUAAGCAGAAGGCAGUCAUAGCAUUCGUCAUGUAGACAUGAGGAUCACCCAUGUAUAGUGCUGAGGAUAUGCUUGGUUAG | 11.3 | 9.47 | – | – |
| CGCAACAUGAGGAUCACCCAUGUUCGCGGGCAAUUUUAGUGCAGAAGGGACAACGAAACGUAGGGUCAGGAUAUGCAUGUGCGC | – | – | 5.26 | 5.17 |
| GGAUACAUCGGAGGAUAUCAUGUAAAUACAUGAGGAUCACCCAUGUCGAUGGAGACAUCGGAGAUUGAGAAGGCCGAUGUACCG | – | – | 164 | 8.95 |
| AAAUAACCUAGCAAAAUUUCCUCACAUGAGGAUCACCCAUGUAGAAGGCUGUCCUAAAAUAGGACAGAGGAUAUACAUGCUAGG | 10.6 | 171 | – | – |
| AUAAUGAGAGGAUAUACAUGAGGAUCACCCAUGUUAUUAUCACGGCGUGCUCCAUUACGUAGAAGGCUCAUUUA | 117 | 35.2 | – | – |
| CACCGGCCCUAUAUGUUCUAGACAUGAGGAUCACCCAUGUAUAGAAGGGUCUUCGCGAAACGCAGACAGGAUAUGUACAGGAGU | 6.08 | 9.13 | – | – |
| GAAGCACGCAUUAACAUGAGGAUCACCCAUGUCAAAAGACGUGAGGAUAUGGAUCUGAAGAAGAUCCAGAAGGCACUGUGCUAA | – | – | 7.39 | 5.59 |
| UCAAUUCUGACAUCCUUAUUACAUGAGGAUCACCCAUGUUGUGAGGAUAUCCCAACCCACGGUCAGGAGAAGGCACAUAGAGGG | 5.5 | 5.9 | – | – |
| UUCCUACAUGAGGAUCACCCAUGUCAGGAUAUGUAGACGCAAAUUUACGAUUUGCGGAAUAGAAGGGACGUGAC | 24.1 | 25.9 | – | – |
| CCUUCACAUGAGGAUCACCCAUGUCCUAGUCCGUCAGGAUAUAGCCCGCAUCCGCUGUGGCUAGAAGGGACUGCUG | – | – | 141 | 235 |
| AUUAUUUAUAGUUAUUGGUAUUUUACAGAAGGUGAAAGUGUCACAUGAGGAUCACCCAUGUUCUUCAAGGAUAUGUUGUUAUAC | – | – | 64.2 | 11.6 |
| GACGUUGGAGGAUAUACACGAGUGCUCAGUUGGCCCGGUCGACAUGAGGAUCACCCAUGUAGAAGGCCGACACU | 17.6 | 22.8 | – | – |
| UCCUGAUCGAGAGGUAGGAGUGGUAGAAGGCGACCGGUGCCAGAUGACAUGAGGAUCACCCAUGUCGAGGAUAUACCACAGAAU | 7.03 | 12.3 | – | – |
| UGUCGGAGCAGAGGAUAUUACAUGAGGAUCACCCAUGUAUGAACCAAUAGCUGGAAGCAGCAAUGUAAGAAGGCUGCUCCGACA | 12.2 | 137 | – | – |
| AGCUAGUCAGGAUAUACGAACAUGUCAAAAGACGUGAAAGGACAUGAGGAUCACCCAUGUAGAAGGGACUAGCA | 21.4 | 46.9 | – | – |
| UUAAUAGUAGGAUAUACAUGAGGAUCACCCAUGUAGCAACUACAUUAAGGAACCUGAUGUAGAAGGACUCCCAG | 13.3 | 15.2 | – | – |
| ACGUAUCAUGUAGGAUAUGACCCAGGAAACUGGUCAGAAGGACAUGAGGAUCACCCAUGUAGAGUAUGUUAGGAUGACGUAUGC | 138 | 188 | – | – |
| GUAGCUAUCGGAGGAUAUUCAUGAUACAUGAGGAUCACCCAUGUUAAAAUGGGAGAAGGCCGAUAGCUACAAGAGCGAAAGCUC | – | – | 41.1 | 8.01 |
